Screens from PubChem BioAssay.
PTEN del growth = PTEN-deleted cell growth suppression; HCT116 PTEN-null viability, CellTiter-Glo, 60 h; hits give low values; viability, % at 10 µM; hit rate 1.2% among 140,000;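 active = viability at or below a set limit, 4 SD under the median of all tested compounds, cut at about 3.7% in these data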;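 note: PTEN knockout HCT116 line with beta catenin targeted HCT116 as companion control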
HUVEC prolif 384 = blocks proliferation of human endothelial cells; viability, % at 10 µM (by protocol); hit rate 1.1% among 86,000; HUVEC proliferation, CellTiter-Glo luminescence, 72 h; hits give low values;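 active = viability at or below 30%; inactive = viability above 30%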;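 note: 100% = median luminescence of DMSO-only cell control wells on each plate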
Lung fibro prol = blocks proliferation of human lung fibroblasts; LL 47 human lung fibroblast viability, ATP luminescence; hits give low values; AID 719; viability, % at 10 µM; hit rate 1.1% among 85,000;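 active = viability at or below 50% in the single dose screen; inactive = viability above 50%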;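 note: compound exposure lasted 72 h before the ATP readout; 100% = median luminescence of untreated cell-only wells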
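Material: human lung fibroblast line LL 47, low passage; Evaluation: viability percentage against median untreated-cell control; Buffer or medium: 15% FBS in IMEM; Incubation: 72 h compound exposure at 37 °C after overnight plating; Dosing: 0.1% DMSO in all compound wells; Measured by: CellTiter-Glo luminescence.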
bCat KO growth = beta-catenin-lacking colon tumor cell growth suppression. viability, % at 10 µM. HCT116 beta-catenin knockout viability, CellTiter-Glo, 60 h; hits give low values. hit rate 1.5% among 140,000;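 active = viability at or under a set limit, the compound median less 4 SD, cut at about 6% in these data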;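 note: 0% = Hyamine 1622 control at 20 µM and 100% = untreated cell control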
H69AR inhibit = blocks growth of human H69AR lung tumor cells; H69AR lung tumor viability, ATP luminescence, 72 h; hits give low values; viability, % at 10 µM; hit rate 6% among 85,000;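 active = viability at or below 40%; inactive = viability above 40%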;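 note: multidrug resistant small cell line overexpressing MRP-1 efflux transporter; 100% = mean luminescence of untreated control wells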
Starred values were filed as active, the others as inactive; . = not tested or not shown. This is one part of a sample in which hits are shown more often than they occur.

SMILES | PTEN del growth | HUVEC prolif 384 | Lung fibro prol | bCat KO growth | H69AR inhibit
Cc1cccc(S(=O)(=O)NCCC(=O)OCC(=O)Nc2ccc(C#N)cc2)c1 | 102 | . | . | 84 | .
COc1ccccc1/C=c1\sc2nc(-c3ccco3)nn2c1=O | 109 | 97 | 97 | 92 | 36*
O=C1CC(=O)N(CCc2ccc(F)cc2)C(=O)N1 | 98 | 100 | 97 | 97 | 84
CCCCC(=O)O[C@H]1CC[C@H]2[C@@H]3CCc4cc(O)ccc4[C@H]3CC[C@]12C | 63 | 8.9* | 85 | 53 | 1.1*
Brc1ccc(Nc2nc3ccccc3n3nnnc23)cc1 | 80 | 47 | 78 | 84 | 36*
O=C(CCCc1ccccc1)NCc1ccc(F)cc1 | 98 | . | . | 99 | .
Cc1cc(NC(=O)C2CCCCC2)nc2c1c(=O)oc1ccccc12 | 92 | . | . | 91 | .
COc1cccc(-n2c(CN3CCN(c4ccccc4)CC3)nc3ccc([N+](=O)[O-])cc3c2=O)c1 | 74 | . | . | 85 | .
CSc1nc(N)nc(SCC(=O)Nc2ccc(Cl)cc2)c1C#N | 77 | . | . | 89 | .
Cc1ccc(-c2csc(NC(=O)c3ccc4c(=O)n5c(nc4c3)CCCCC5)n2)cc1 | 32 | . | . | 39 | .
CC(C)N1C(=O)/C(=C\c2nc3ccccc3c(=O)n2-c2ccccc2)c2ccccc21 | 3.1* | . | . | 7 | .
Cn1nc(C(F)(F)F)c(C(=O)Nc2cccc(Cl)c2)c1Cl | 87 | . | . | 83 | .
COc1ccc(-c2noc(C)c2-c2ccc3ccccc3n2)c(O)c1 | 71 | 71 | 78 | 67 | 26*
C=C1C(=O)C=C2CN(C(=O)c3ccccc3)[C@@](Cc3ccc(F)cc3)(C(=O)OC)[C@@H]12 | 1.0* | . | . | 0.9* | .
COCCC(=O)NNS(=O)(=O)c1ccc(Cl)cc1 | 93 | . | . | 101 | .
CCn1c(=O)cc(SCC(=O)Nc2ccc(OC)c(OC)c2)c2ccccc21 | 83 | 86 | 102 | 70 | 78
CC(=O)c1cccc(NC(=O)COc2cc3oc(=O)c(CC(C)O)c(C)c3cc2Cl)c1 (stereo unspecified) | 94 | . | . | 91 | .
Nc1c(Br)cc2oc(-c3ccccc3)nc2c1Br | 74 | 83 | 81 | 68 | 22*
COc1ccc(C(CCNCc2ccc(F)cc2)c2ccc(F)cc2)cc1 (stereo unspecified) | 1.2* | . | . | 1.2* | .
Cc1nc2c(sc3nc4c(cc32)COC(C)(C)C4)c(=O)n1CC(=O)NCc1ccco1 | 11 | 49 | 55 | 7 | 24*
CCc1ccc2nc(SCC(=O)N3CC(=O)Nc4ccccc43)c(C#N)cc2c1 | 16 | 32 | 65 | 11 | 5.2*
O=C(CSc1nnc(-c2ccccn2)n1Cc1ccccc1)Nc1ccc2c(c1)OCO2 | 97 | 54 | 99 | 93 | 14*
OCCNc1c2ccccc2nc2c(F)c(F)c(F)c(F)c12 | 1.1* | . | . | 1.5* | .
O=C(Nc1ccc(F)cc1)N(Cc1ccco1)Cc1cc2cc3c(cc2[nH]c1=O)OCO3 | 62 | 77 | 94 | 68 | 31*
CCOc1ccc(NC(=S)Nc2cc(OC)c(Cl)cc2OC)cc1 | 90 | . | . | 94 | .
SMILES | PTEN del growth | HUVEC prolif 384 | Lung fibro prol | bCat KO growth | H69AR inhibit
CCCn1c(N2CCN(S(=O)(=O)Cc3ccccc3)CC2)nc2ccccc21 | 90 | 77 | 57 | 90 | 39*
COc1ccc(CCn2c(N)c(C(=O)NCc3ccco3)c3nc4ccccc4nc32)cc1 | 33 | . | . | 40 | .
O=C1C(N2CCOCC2)=C(n2nnc3ccccc32)C(=O)c2ccccc21 | 2.1* | 2.2* | 2.4* | 2.0* | 1.4*
COc1ccc(NS(=O)(=O)c2cc(OC)ccc2NC(=O)c2cc(C)oc2C)cc1 | 27 | 56 | 67 | 22 | 21*
Cc1nn(-c2ccccc2)c(C)c1/C=N/NC(=O)CSc1nnc(SCc2ccc(Cl)cc2)s1 | 103 | . | . | 103 | .
C(=C\c1ccccc1)/CSc1nnc(-c2ccccn2)n1Cc1ccco1 | 16 | 41 | 43* | 16 | 19*
CC(C)NC(=O)c1ccc(-n2nc(C(F)(F)F)c3c2CCCC3)cc1 | 98 | . | . | 88 | .
c1ccc(-c2csc3ncnc(N4CCc5ccccc5C4)c23)cc1 | 60 | . | . | 57 | .
COc1cc(NC(=O)c2cccs2)c(C(=O)OCC(=O)NC(=O)NCc2ccccc2)cc1OC | 94 | 74 | 100 | 106 | 27*
COc1ccc(C(=O)N/C(N)=N/c2nc3ccccc3o2)cc1 | . | 86 | 97 | 78 | 19*
CC(=O)Nc1sc(C)c(C)c1C(=O)OCC(=O)Nc1cc(S(=O)(=O)N2CCCCC2)ccc1Cl | 3.1* | . | . | 40 | .
COC(=O)c1ccccc1NC(=O)c1cccc(NC(=O)CSCc2ccccc2)c1C | 90 | . | . | 79 | .
N#CC(C#N)=c1ccc2c(c1)N1C3=C(CCCC3)CC3CCCCC31N=2 (stereo unspecified) | 41 | 68 | 62 | 30 | 18*
O=C(C1=C(O)/C(=C/c2ccc(O)cc2)CCC1)C(F)(F)F | 72 | 83 | 99 | 66 | 29*
COc1cccc(N/C(SC)=C(/C#N)C(N)=O)c1 | 86 | 80 | 95 | 76 | 28*
CC1CCCCN1CCNC(=O)c1cc2c(=O)n(C)c3ccccc3c2n1C (stereo unspecified) | 36 | 84 | 91 | 37 | 85
O=C(COC(=O)c1n[nH]c2ccccc12)NC(=O)NC1CCCC1 | 105 | 98 | 102 | 97 | 92
COCCn1c(C)cc(C(=O)CSc2nc3ccccc3s2)c1C | 83 | . | . | 78 | .
O=C(Nc1ccc2oc(-c3ccc(Cl)c(Cl)c3)nc2c1)c1ncn[nH]1 | 0.9* | . | . | 1.0* | .
COc1ccc(CCN2C(=O)CS/C2=N/NC(=O)c2ccccc2F)cc1OC | 97 | . | . | 86 | .
Cc1ccc(NC(=O)N(CCCN2CCOCC2)Cc2cc3cc4c(cc3[nH]c2=O)OCO4)cc1 | 83 | . | . | 73 | .
COC(=O)c1ccc(NC(=O)c2cccc(Cl)c2)o1 | 91 | . | . | 101 | .
C=CCn1c(SCc2c(C(=O)OC)sc(N)c2C(=O)OC)nnc1-c1ccc(Br)cc1 | 58 | . | . | 62 | .
O=C(CSc1ccccc1)NCCSCc1ccccc1 | 95 | . | . | 90 | .
c1ccc(Cn2nnnc2C(c2cccs2)N2CCCCCC2)cc1 (stereo unspecified) | 75 | 89 | 82 | 73 | 22*
COc1ccc(-n2cc(-c3ccccc3)c3c(N4CCN(CCO)CC4)ncnc32)cc1 | 18 | 30* | 74 | 33 | 58
CCC(C(=O)c1ccc2ncccc2c1)c1ccccc1 (stereo unspecified) | 79 | . | . | 86 | .
COC(=O)[C@H](CCSC)NC(=O)NCc1ccc(S(N)(=O)=O)cc1 | 104 | 90 | 99 | 105 | 1.9*
O=C1C2C3C=CC(C3)C2C(=O)N1c1cccc(-c2nc3ccccc3o2)c1 (stereo unspecified) | 101 | 99 | 110 | 90 | 99
